Experimental data taken from PubChem BioAssay AID743061 (The Scripps Research Institute Molecular Screening Center, 2013).

Molecular target: Methionine--tRNA ligase, mitochondrial (Homo sapiens) (UniProt Q96GW9)
Assay: human mtMetRS tRNA charging inhibition – biochemical, radioactivity, round 1, selectivity assay for T. brucei MetRS inhibitor project, late-stage follow-up (AID 743061);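 further: 0% = DMSO with full reaction and 100% = DMSO wells lacking tRNA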
Conditions: recombinant human mtMetRS, [3H]Met tRNA charging, at 1 µM, stronger effect = higher value
Method in brief: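 Material: Recombinant human mitochondrial methionyl-tRNA synthetase (MetRS) | Medium: pH 8.0 buffer, 2.5 mM ATP | Reagent: [3H]Met 240 nM plus bulk E. coli tRNA | Compound: 10 and 1 µM | Schedule: 15 min compound–enzyme preincubation, then 1 h reaction at room temperature | Measured by: Scintillation counts of TCA-precipitated charged tRNA on filters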

SMILES | inhibition [%]
COc1ccc(CNC(=O)CSc2nnc3c(n2)[nH]c2ccc(F)cc23)cc1 | -29.7
Cn1c(CCNC(=O)c2ccc(Cl)cc2)nc2ccccc21 | 11.6
Brc1cnc2nc(SCc3nc4ccccc4[nH]3)[nH]c2c1 | -21.5
O=C(NCc1nc2ccccc2[nH]1)C1=C[C@H](C2CC2)C[C@H](OCc2ccc(CO)cc2)O1 | 7.99
Cc1ccc(CNC(=O)CSc2nnc3c(n2)[nH]c2ccc(C)cc23)cc1 | 1.77
Oc1c(Cl)cc(Cl)cc1CNc1nc2ccccc2[nH]1 | -0.2
CC(=O)N(CCc1ccccc1)C1CC(=O)N(c2ccc(Br)cc2)C1=O (centres undefined) | -17.2
COc1ccccc1NC(=O)CSc1nnc2c(n1)[nH]c1ccc(C)cc12 | -3.56
Cc1[nH]c2ccc(Br)cc2c(=O)c1CN1CCCCCC1 | -31.2
CN1CC(=O)N2C(c3cccc([N+](=O)[O-])c3)c3[nH]c4ccccc4c3C[C@H]2C1=O (some centres undefined) | -17.1
CC1Cc2ccccc2N1C(=O)Cn1cc(C(=O)C(=O)N2CCOCC2)c2ccccc21 (centres undefined) | -0.48
O=C(Cn1cc(C(=O)COc2ccccc2)c2ccccc21)Nc1cccc(C(F)(F)F)c1 | -22.6
Cc1cccc2[nH]c(C3CCCN(C(=O)c4cccc5cccnc45)C3)nc12 (centres undefined) | -4.24
O=C(NCc1nc2ccccc2[nH]1)C1=C[C@H](c2ccc(Br)cc2)C[C@H](OCCCCO)O1 | -6.37
CCN(C(=O)Cn1cc(C(=O)C(=O)N2CCOCC2)c2ccccc21)c1ccccc1 | -12.3
O=C(NCc1nc2ccccc2[nH]1)C1=C[C@@H](C2CC2)C[C@@H](OCc2ccc(CO)cc2)O1 | -11.4
CCc1ccc2c(c1)c1nnc(SCC(=O)Nc3ccc4c(c3)OCO4)nc1n2C | -9.7

SMILES | inhibition [%]
O=C(Cn1cc(C(=O)C(=O)N2CCOCC2)c2ccccc21)NCc1ccccc1 | -5.05
O=C(NCc1nc2ccccc2[nH]1)C1=C[C@@H](c2ccc3c(c2)OCO3)C[C@@H](OCCCCO)O1 | -3.63
O=C(Cn1cc(C(=O)C(=O)N2CCOCC2)c2ccccc21)NCC1CCCO1 (centres undefined) | -9.17
Cc1ccc2[nH]c3nc(SCC(=O)Nc4ccc(C(F)(F)F)cc4)nnc3c2c1 | -10
O=C(NNC(=O)c1cc(-c2ccc(Cl)c(Cl)c2)nc2ccccc12)Nc1ccccc1 | -17.1
Clc1ccc(OCCSCc2nc3ccccc3[nH]2)cc1 | -20
O=C(NCCc1nc2ccccc2[nH]1)c1ccc(Cl)c([N+](=O)[O-])c1 | 2.97
O=C(NCc1nc2ccccc2[nH]1)C1=C[C@H](c2ccc(Br)cc2)C[C@H](OCc2ccc(CO)cc2)O1 | 0.59
CCN(CC)C(=O)C(=O)c1cn(CC(=O)Nc2cccc(OC)c2)c2ccccc12 | 10.6
O=C(NNC(=O)c1ccc(-n2cncn2)c([N+](=O)[O-])c1)c1ccc(Cl)cc1 | -30.3
O=C(CN1CCSC1=NCc1ccccc1)c1ccc(Cl)c(Cl)c1 | -25.1
O=C(CC(=O)Nc1cccc(Cl)c1)NN=Cc1ccccc1 | -18.3
CC(=O)N(CCc1ccccc1)C1CC(=O)N(c2ccc(Cl)cc2)C1=O (centres undefined) | -19.9
O=C(N/C(=C\c1cccnc1)c1nc2ccccc2[nH]1)c1cccc(Br)c1 | -19.7
CCOC(=O)N1CCC(Nc2c(Nc3ccc(F)cc3)c(=O)c2=O)CC1 | -8.53
CCN(CC)C(=O)C(=O)c1cn(CC(=O)Nc2cccc(C(F)(F)F)c2)c2ccccc12 | -0.41
CCc1ccc2[nH]c3nc(SCC(=O)NCc4cccc(OC)c4)nnc3c2c1 | -1.1
